How the values were obtained:
Deoxyhypusine synthase = target: T1, Deoxyhypusine synthase (Rattus norvegicus, UniProt Q6AY53); assay: In vitro IC50 value by measuring the inhibition of deoxyhypusine synthase.
T1 sequence (Q6AY53 whole entry): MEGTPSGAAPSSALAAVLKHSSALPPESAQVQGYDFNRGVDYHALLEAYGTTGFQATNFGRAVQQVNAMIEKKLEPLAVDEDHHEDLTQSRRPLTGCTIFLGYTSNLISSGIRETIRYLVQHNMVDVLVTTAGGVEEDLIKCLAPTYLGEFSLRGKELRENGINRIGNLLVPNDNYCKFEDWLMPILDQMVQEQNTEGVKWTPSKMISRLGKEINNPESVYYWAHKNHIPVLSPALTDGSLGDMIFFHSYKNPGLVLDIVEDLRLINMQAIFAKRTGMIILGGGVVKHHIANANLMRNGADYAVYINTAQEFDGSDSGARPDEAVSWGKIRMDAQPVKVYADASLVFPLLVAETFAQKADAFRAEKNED

[1] = target: T2, Deoxyhypusine synthase (Homo sapiens) (UniProt P49366); assay: Effect on protein synthesis in CHO cells at concentration 10 uM.; details: Cricetulus griseus
T2 sequence (whole entry): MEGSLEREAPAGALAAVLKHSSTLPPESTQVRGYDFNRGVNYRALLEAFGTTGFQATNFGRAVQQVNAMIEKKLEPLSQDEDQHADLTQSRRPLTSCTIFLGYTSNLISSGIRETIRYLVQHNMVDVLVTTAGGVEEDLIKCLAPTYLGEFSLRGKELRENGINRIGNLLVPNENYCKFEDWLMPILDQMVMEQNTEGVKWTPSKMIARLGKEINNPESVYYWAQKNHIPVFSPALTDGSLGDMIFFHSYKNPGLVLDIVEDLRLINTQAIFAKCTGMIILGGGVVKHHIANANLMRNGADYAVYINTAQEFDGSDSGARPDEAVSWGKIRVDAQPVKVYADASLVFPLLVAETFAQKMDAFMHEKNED

[2] = target: T2, Deoxyhypusine synthase (Homo sapiens); assay: Effect on Hypusine formation in CHO cells at concentration 10 uM.; type: functional, cell-based; details: Cricetulus griseus
[3] = target: T2, Deoxyhypusine synthase (Homo sapiens); assay: Effect on protein synthesis in CHO cells at concentration 3 uM.; details: Cricetulus griseus
CHO [4] = assay: Effect on spermidine uptake in CHO cells at concentration 10 uM.; type: functional
In short: (§1)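 Spermidine uptake in CHO cells: total cellular radioactivity after 18 h growth with 5 μCi/mL [3H]spermidine in presence of compound, reported as percentage of untreated-cell value.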

[5] = target: T2, Deoxyhypusine synthase (Homo sapiens); assay: Effect on Hypusine formation in CHO cells at concentration 3 uM.; type: functional, cell-based; details: Cricetulus griseus
CHO [6] = assay: Effect on spermidine uptake in CHO cells at concentration 3 uM.; type: functional, Cricetulus griseus; in short: as §1
CHO [7] = assay: Effect on hypusine synthesis in CHO cells at concentration 10 uM.; type: functional, Cricetulus griseus
CHO [8] = assay: Growth inhibition was measured against CHO cell line; - indicates >100 uM; type: functional, cell-based; details: Cricetulus griseus
In short: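 CHO cells grown with compound for 72 h; cellular protein measured by bicinchoninic acid method as crude growth estimate (control protein rose ~16-fold over 72 h). Symbol gives compound range halving protein versus control: ++++ <0.5, +++ 0.5-1, ++ >1-10, + >10-100, - >100 μM.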

Row | SMILES | IC50 (Deoxyhypusine synthase) [µM] | Control [1] [%] | Control [2] [%] | Control [3] [%] | Control [5] [%] | Control (CHO [4]) [%] | other results
1 | N=C(N)SCCCCCCCCSC(=N)N | > 1000 |  |  |  |  |  | 
2 | NCCCCCCCCNCCCCCCCCN=C(N)N |  | 22 | 27 | 20 | 36 | 80 | 
3 | NCCCNCCCN [NORSPERMIDINE] | 41 |  |  |  |  |  | 
4 | N=C(N)SCCCCSC(=N)N | > 1000 |  |  |  |  |  | 
5 | NCCCSCCCN=C(N)N | 1.9 | 25 | 24 | 40 | 50 | 100 | 
6 | N=C(N)NCCCSCCCNC(=N)N | 21 | 60 | 74 | 100 | 100 | 81 | 
7 | N=C(N)CCCCCCCCCCC(=N)N | > 1000 |  |  |  |  |  | 
8 | N=C(N)NCCCCSCCCNC(=N)N | 48 |  |  |  |  |  | 
9 | N=C(N)NCCCCCCCCNCCCCCCCCNC(=N)N [IMINOCTADIENE] | 3.5 | 84 | 100 | 100 | 100 | 95 | 
10 | N=C(N)SCCCCCCSC(=N)N | 780 |  |  |  |  |  | 
11 | CCNCCCCCCCNC(=N)N | 9 |  |  |  |  |  | 
12 | NCCCCCCNCCCCCCN | > 1000 |  |  |  |  |  | 
13 | NCCCNOCCCN | 385 |  |  |  |  |  | 
14 | N=C(N)NCCCCCCCNCCCCCCCN | 0.3 |  |  |  |  |  | 
15 | NCCCCCNCCCCCN=C(N)N | 100 | 65 | 92 | 80 |  | 74 | 
16 | N=C(N)NCCCCN [AGMATINE] | 156 |  |  |  |  |  | 
17 | N=C(N)NCCCOCCCN | 0.7 |  |  |  |  |  | 

Row | SMILES | IC50 (Deoxyhypusine synthase) [µM] | Control [1] [%] | Control [2] [%] | Control [3] [%] | Control [5] [%] | Control (CHO [4]) [%] | other results
18 | N=C(N)NCCCCCCCCN | 0.55 |  |  |  |  |  | 
19 | N=C(N)NCCCCCCN | 132 |  |  |  |  |  | 
20 | NCCCCNCCCCN | 556 |  |  |  |  |  | Growth inhibition (CHO [8]): Not toxic
21 | N=C(N)NCCCCCCNCCCCCCNC(=N)N | 40 | 87 | 100 | 93 | 96 | 95 | 
22 | N=C(N)NCCCNCCCN | 1.2 |  |  |  |  |  | 
23 | N=C(N)NCCCCCNCCCCCNC(=N)N | 38 | 100 | 100 | 100 | 100 | 95 | 
24 | N#CCCNCCCCCCCNC(=N)N | 96 |  |  |  |  |  | 
25 | NC(N)=NCCCCN=C(N)N [ARCAINE] | 179 |  |  |  |  |  | 
26 | N=C(N)CCCCCCC(=N)N | > 1000 |  |  |  |  |  | 
27 | N=C(N)CCCCCCCCCC(=N)N | > 1000 |  |  |  |  |  | 
28 | [H]/N=C(/N)NCCCCCNC(=N)N | 6.8 |  |  |  |  |  | 
29 | NCCCCCN=C(N)N | 29 |  |  |  |  |  | 
30 | NCCCCCCCCNCCCCCCCCN | 116 |  |  |  |  |  | 
31 | N=C(N)NCCCCCCCNC(=N)N | 3.4 |  |  |  |  |  | 
32 | NCCCOCCCN | 13 | 85 | 100 | 100 | 100 | 100 | 
33 | CCNCCCCCCCN | 275 |  |  |  |  |  | Growth inhibition (CHO [8]): Not toxic
34 | N=C(N)SCCCCCSC(=N)N | > 1000 |  |  |  |  |  | 

Continued, in another order:

Row | IC50 (Deoxyhypusine synthase) [µM] | Control [1] [%] | Control [2] [%] | Control [3] [%] | Control [5] [%] | SMILES | Control (CHO [4]) [%] | other results
35 | > 1000 |  |  |  |  | N=C(N)SCCCCCCCSC(=N)N |  | 
36 |  | 92 | 20 | 98 | 76 | NCCCOCCCN=C(N)N | 95 | 
37 |  | 75 | 23 | 77 | 50 | NCCCNCCCN=C(N)N | 34 | Control (CHO [6]): 76%
38 |  | 20 | 22 | 24 | 34 | NCCCCCCCNCCCCCCCN=C(N)N | 65 | 
39 | 63 |  |  |  |  | NCCCCCCCNCCCCCCCN |  | 
40 | 0.03 | 50 |  | 62 | 0 | N=C(N)NCCCCCCCN |  | Control (CHO [6]): 100%
41 | > 1000 |  |  |  |  | N=C(N)CCCCCCCCC(=N)N |  | 
42 | 16.1 |  |  |  |  | N=C(N)NCCCCCCCCNC(=N)N |  | 
43 | 8 |  | 100 | 100 | 100 | N=C(N)NCCCOCCCNC(=N)N | 100 | Control (CHO [7]): 100%
44 | 112 |  |  |  |  | N=C(N)NCCCCCCNC(=N)N |  | 
45 | 3.2 | 100 | 100 | 100 | 100 | N=C(N)NCCCCNCCCCNC(=N)N | 85 | 
46 | 0.16 | 93 | 3 | 88 | 7 | NCCCCNCCCCN=C(N)N | 28 | Control (CHO [6]): 64%
47 |  | 28 | 36 | 34 | 76 | CCNCCCCCCCN=C(N)N | 95 | 
48 | 74 |  |  |  |  | N=C(N)NCCCCCCNCCCCCCN |  | 
49 | 0.08 | 67 | 74 | 88 | 90 | N=C(N)NCCCCCCCNCCCCCCCNC(=N)N | 95 | 
50 | 120 |  |  |  |  | N=C(N)CCCCCCCC(=N)N |  | 
51 | 83 | 81 | 93 | 86 | 100 | NCCCSCCCN | 100 | 
52 | 13 |  |  |  |  | N=C(N)NCCCCCCCCNCCCCCCCCN |  | 
53 | 182 |  | 100 | 80 | 98 | N=C(N)NCCCNCCCNC(=N)N | 95 | Growth inhibition (CHO [8]): Not toxic
54 |  | 35 | 48 | 45 | 61 | NCCCCCCNCCCCCCN=C(N)N | 80 | 
55 | > 1000 |  |  |  |  | N=C(N)CCCCCC(=N)N |  | 
56 | 235 |  |  |  |  | NCCCCSCCCN |  | 
57 | > 1000 |  |  |  |  | NCCCCCNCCCCCN |  | 

Source: ChEMBL document CHEMBL1128500, “Diamine and triamine analogs and derivatives as inhibitors of deoxyhypusine synthase: synthesis and biological activity” (J Med Chem, 1995)
